Among the data in ChEMBL document CHEMBL2406929, “An optimized pyrimidinol multifunctional radical quencher” (ACS Med Chem Lett, 2013) are Activity, EC50 and inhibition values, retold here.

Experiment [1] is filed under the species Homo sapiens. In words: Decrease in total ATP level in human Friedreich's ataxia lymphocytes after 48 hrs by bioluminescence assay. Format: functional. The procedure, abridged:
(§1)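 Total cellular ATP measured in CoQ10-deficient and FRDA lymphocytes grown in glucose-free medium supplemented with galactose, so that cells rely on oxidative phosphorylation. Compounds tested at 5, 10 and 25 μM for 48 h, added from DMSO (final <0.5%). ATP expressed as % of untreated control.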

Experiment [2] is filed under the species Homo sapiens. Nature of the experiment: Decrease in total ATP level in CoQ10-deficient human GM17932 cells after 48 hrs by bioluminescence assay. Format: functional. The procedure, abridged: as §1
The nature of experiment [3]: Effect on total ATP level in human Friedreich's ataxia lymphocytes at 25 uM after 48 hrs by bioluminescence assay relative to control. Format: functional. The procedure, abridged: as §1
Experiment [4] in a line: Effect on total ATP level in human Friedreich's ataxia lymphocytes at 10 uM after 48 hrs by bioluminescence assay relative to control. Format: functional. The procedure, abridged:
as §1

Experiment [5] can be described thus: Effect on total ATP level in human Friedreich's ataxia lymphocytes at 5 uM after 48 hrs by bioluminescence assay relative to control. Format: functional. In short, it runs like this: as §1
A short description of experiment [6]: Effect on total ATP level in CoQ10-deficient human GM17932 cells at 25 uM after 48 hrs by bioluminescence assay relative to control. It is filed as functional. The procedure, abridged:
as §1

Experiment [7] in a line: Effect on total ATP level in CoQ10-deficient human GM17932 cells at 10 uM after 48 hrs by bioluminescence assay relative to control. It is filed as functional. In short, it runs like this:
as §1

A short description of experiment [8]: Effect on total ATP level in CoQ10-deficient human GM17932 cells at 5 uM after 48 hrs by bioluminescence assay relative to control. It is filed as functional. The procedure, abridged: as §1
Experiment [9] is filed under the species Homo sapiens. Nature of the experiment: Cytoprotective activity against diethyl maleate-induced loss of mitochondrial membrane integrity in human Friedreich's ataxia lymphocytes at 500 nM incubated overnight prior to diethyl maleate-treatment measured after 140 mins by TMRM staining-based FACS flow cytometric analysis relative to control. It is filed as functional. In short, it runs like this:
(§2)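 Δψm in FRDA lymphocytes after diethyl maleate treatment. Cells stained with 250 nM TMRM and analyzed by flow cytometry on the FL2-H channel, 10,000 events per sample. Result is the % of cells with intact Δψm (top-right quadrant). FCCP uncoupler used as positive control. Final DMSO <0.5%. Means ± SEM of three independent experiments run in duplicate.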
For orientation: In flow cytometry, cells or beads pass a laser one at a time.

The species named for experiment [10] is Homo sapiens. Nature of the experiment: Cytoprotective activity against diethyl maleate-induced loss of mitochondrial membrane integrity in human Friedreich's ataxia lymphocytes at 250 nM incubated overnight prior to diethyl maleate-treatment measured after 140 mins by TMRM staining-based FACS flow cytometric analysis relative to control. Format: functional. The procedure, abridged:
as §2

Experiment [11] is filed under the species Homo sapiens. In words: Cytoprotective activity against diethyl maleate-induced loss of mitochondrial membrane integrity in human Friedreich's ataxia lymphocytes at 100 nM incubated overnight prior to diethyl maleate-treatment measured after 140 mins by TMRM staining-based FACS flow cytometric analysis relative to control. It is filed as functional. In short, it runs like this: as §2

A short description of experiment [12]: Cytoprotective activity against BSO-induced cell death in human Friedreich's ataxia fibroblasts preincubated for 12 hrs prior to BSO-treatment measured after 48 hrs by luminescence assay.
For experiment [13], the species on record is Homo sapiens. In words: Antioxidant activity in human Friedreich's ataxia lymphocytes assessed as inhibition of diethyl maleate-induced lipid peroxidation at 100 to 500 nM incubated overnight prior to diethyl maleate-treatment measured after 120 mins by C11-BODIPY581/591 staining-based FACS flow cytometric analysis. Format: functional. In short, it runs like this: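 Glutathione depletion by diethyl maleate in FRDA lymphocytes. Cells stained with C11-BODIPY581/591; oxidized green fluorescence read by FACS on the FL1-H channel. Lipid peroxidation taken as the increase in geometric mean fluorescence intensity relative to the untreated control, expressed as % scavenging activity. Compounds added from DMSO (final DMSO <0.5%). Mean ± SEM, n = 3.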

The species named for experiment [14] is Homo sapiens. In words: Reversal of 4-nitrobenzoate-induced reduction in mitochondrial ATP level in CoQ10-deficient human Friedreich's ataxia lymphocytes at 5 uM after 6 days by bioluminescence assay. It is filed as functional.
The species entered for experiment [15] is Homo sapiens. Nature of the experiment: Reversal of 4-nitrobenzoate-induced reduction in mitochondrial ATP level in CoQ10-deficient human Friedreich's ataxia lymphocytes at 10 uM after 6 days by bioluminescence assay. Format: functional.
For experiment [16], the species on record is Homo sapiens. Nature of the experiment: Decrease in mitochondrial ATP level in CoQ10-deficient human Friedreich's ataxia lymphocytes at 5 uM after 6 days by bioluminescence assay in presence of 4-nitrobenzoate. Format: functional.
Experiment [17] is filed under the species Homo sapiens. Nature of the experiment: Decrease in mitochondrial ATP level in CoQ10-deficient human Friedreich's ataxia lymphocytes at 5 uM after 6 days by bioluminescence assay. It is filed as functional.

Calls of active or inactive are those of the source. The calls are words filed in the database; no cut-off is given here.

By EC50 is commonly meant the concentration giving half of the maximal effect.

Regarding `CCCCCCCCCCC1=C(C)C(=O)C(OC)=C(OC)C1=O` [DECYLUBIQUINONE], the Activity result was “Dose-dependent effect” in experiment [1]; “Dose-dependent effect” in experiment [2]; 63% in experiment [3]; 76% in [4]; 93% in experiment [5]; 63% in experiment [6]. For the same compound, the Activity was found to be 99% in experiment [7]; 100% in [8]; 90% in experiment [9]; 82% in [10]; 60% in experiment [11]. For the same compound, in experiment [12], it took 56 nM to reach a half-maximal effect (EC50).
Take `CCCCCCCCCCCCCCc1nc(N(C)C)nc(OC)c1O`: the Activity in experiment [3] turned out to be 55%; in [4] it was 97%; in experiment [5], 109%; in [6], 65%; in experiment [7], 97%; in [8], 105%. Also, the figures for the Activity in experiment [9], in experiment [10] and in [11] were 92%, 88% and 77%, respectively. Moreover, the inhibition entry in [13] was “Active”. In [12], this compound registered an EC50 of 22 nM.
On to `COc1nc(N(C)C)nc(CCCCCCCCCCOCC23CC4CC(CC(C4)C2)C3)c1O`, for which the Activity in [3] was 72%; in experiment [4], 103%; in [5], 107%; in [6] it was 64%; in experiment [7], 97%; in experiment [8], 105%. Besides, the Activity in [9] was 90%; in [10] it was 82%; in [11], 63%. In experiment [13], the inhibition entry is “Active”. The same compound came in with a concentration giving a half-maximal response (EC50) in [12] of 32 nM.
Regarding `CCCCCCCCCCc1nc(N(C)C)nc(OC)c1O`, the Activity in experiment [3] turned out to be 58%; in experiment [4], 87%; in experiment [5], 94%; in experiment [6] it was 58%; in experiment [7] it was 83%; in experiment [8], 96%. The figures for the Activity in experiment [9], in experiment [10] and in experiment [11] were 88%, 80% and 68%, respectively. Also, in experiment [12], the concentration for a half-maximal effect (EC50) is 68 nM.
With `CCCCCCCCCCCCCCCCc1nc(N(C)C)nc(OC)c1OC(C)=O`, the Activity in experiment [3] worked out at 92%; in experiment [4] it was 101%; in experiment [5] it was 109%; in experiment [6], 96%; in experiment [7], 109%; in experiment [8], 116%.
In the case of `CCCCCCCCCCCCCCCCCCc1nc(N(C)C)nc(OC)c1O`, the Activity in experiment [3] is on record as 102%; in [4] it was 102%; in [5] it was 101%; in experiment [6] it was 96%; in experiment [7], 98%; in experiment [8], 98%. In addition, the values for the Activity in [9], in [10] and in [11] were 73%, 55% and 39%, respectively. Moreover, the inhibition result in experiment [13] is “Active”. Further, the midpoint of the response in experiment [12], the EC50, lay at 266 nM.
For `CCCCCCCCCCCCCCCCc1nc(N(C)C)nc(OC)c1O`, the Activity in experiment [3] came out at 80%; in experiment [4], 96%; in [5] it was 108%; in [6], 90%; in experiment [7], 106%; in experiment [8], 118%. Moreover, the figures for the Activity in experiment [9], in experiment [10] and in [11] were 92%, 90% and 81%, respectively. Moreover, the result in experiment [14] was Active. The inhibition entry in experiment [13] is “Active”. In [12], this compound yielded an EC50 of 25 nM.
Turning to `COc1nc(N(C)C)nc(CCCCCCCCCCO)c1O`, the result in [15] was inactive. In addition, the Activity in [3] is recorded as 46%; in [4] it was 66%; in [5], 80%; in experiment [6] it was 54%; in experiment [7], 95%; in [8], 102%. For the same compound, the Activity in experiment [9] amounted to 68%; in experiment [10], 48%; in [11] it was 32%. In [14], the result was Active. The inhibition result in experiment [13] is “Active”. Besides, it took 345 nM to reach a half-maximal effect in experiment [12] (EC50).
Take `Cc1nc(N(C)C)nc(CCCCCCCCCCO)c1O`: the Activity in experiment [3] was 28%; in [4] it was 46%; in experiment [5] it was 77%; in experiment [6], 46%; in [7] it was 86%; in experiment [8], 99%. Further, the Activity in [9] was 56%; in experiment [10], 37%; in experiment [11], 25%. In experiment [12], the concentration for a half-maximal effect (EC50) worked out at 456 nM.
With `COC1=C(OC)C(=O)C(CCCCCCCCCCO)=C(C)C1=O` [IDEBENONE], the result in [16] and in [17] was Active. Further, the Activity result in experiment [1] was “Dose-dependent effect”; in [2] it was “Dose-dependent effect”; in experiment [3], 3%; in experiment [4], 46%; in [5], 73%; in experiment [6], 2%. In addition, the Activity in experiment [7] worked out at 46%; in experiment [8], 80%; in experiment [9], 45%; in [10], 26%; in [11] it was 18%. A half-maximal effect in experiment [12] (EC50) was put at 551 nM.
